ChEMBL document CHEMBL5058577, “EUbOPEN Chemogenomics Library 2 (Multiplex)” (2022)

System: Fibroblast
Test: Multiplex assay against human fibroblast
Format: toxicity, cell-based
Outline: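 Imaging took place on a CQ1 microscope at 37°C and 5% CO2 once compound had been added to live cells stained at seeding with Hoechst33342, BioTracker Green Microtubule Cytoskeleton Dye, MitoTracker Red and Annexin V Alexa Fluor 680. CellPathfinder machine-learning gating classed cells as Hoechst high-intensity objects or normal cells, classed normal cells as having healthy, pyknosed or fragmented nuclei, and classed pyknosed cells as mitotic or apoptotic. Tubulin, mitochondrial-mass and membrane-permeability phenotypes are per cents of the healthy-nucleus cells.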

[1] = 12 h, 1 µM, compound concentration 1 uM, replicate 1
[2] = 12 h, 1 µM, compound concentration 1 uM, replicate 2
[3] = 12 h, 10 µM, compound concentration 10 uM, replicate 1
[4] = 12 h, 10 µM, compound concentration 10 uM, replicate 2
[5] = 24 h, 1 µM, compound concentration 1 uM, replicate 1
[6] = 24 h, 1 µM, compound concentration 1 uM, replicate 2
[7] = 24 h, 10 µM, compound concentration 10 uM, replicate 1
[8] = 24 h, 10 µM, compound concentration 10 uM, replicate 2
[9] = 48 h, 1 µM, compound concentration 1 uM, replicate 1
[10] = 48 h, 1 µM, compound concentration 1 uM, replicate 2
[11] = 48 h, 10 µM, compound concentration 10 uM, replicate 1
[12] = 48 h, 10 µM, compound concentration 10 uM, replicate 2

## COc1cc(NC(=O)CCN2CCC(OC(=O)Nc3ccccc3-c3ccccc3)CC2)c(Cl)cc1CNC[C@H](O)c1ccc(O)c2[nH]c(=O)ccc12 [BATEFENTEROL]
[1]
  Population Apoptotic (%): 53%
  Population Fragmented Nuclei (%): 25%
  Population Healthy Nuclei (%): 58%
  Population Hoechst High Intensity Objects (%): 2%
  Population Membrane Permeable-Phenotype (%): 0%
  Population Mitochondria Different-Phenotype (%): 13%
  Population Mitotic Cells (%): 46%
  Population Normal (%): 97%
  Population Pyknosed Nuclei (%): 15%
  Population Tubulin-Different-Phenotype (%): 42%
  Total Cell Count: 181
[2]
  Population Apoptotic (%): 37%
  Population Healthy Nuclei (%): 54%
  Population Hoechst High Intensity Objects (%): 3%
  Population Membrane Permeable-Phenotype (%): 3%
  Population Mitochondria Different-Phenotype (%): 7%
  Population Mitotic Cells (%): 62%
  Population Normal (%): 96%
  Population Pyknosed Nuclei (%): 20%
  Population Tubulin-Different-Phenotype (%): 50%
  Total Cell Count: 124
[3]
  Population Apoptotic (%): 46%
  Population Fragmented Nuclei (%): 24%
  Population Healthy Nuclei (%): 59%
  Population Hoechst High Intensity Objects (%): 2%
  Population Membrane Permeable-Phenotype (%): 0%
  Population Mitochondria Different-Phenotype (%): 22%
  Population Mitotic Cells (%): 53%
  Population Normal (%): 97%
  Population Pyknosed Nuclei (%): 16%
  Population Tubulin-Different-Phenotype (%): 63%
  Total Cell Count: 199
[4]
  Population Apoptotic (%): 41%
  Population Fragmented Nuclei (%): 44%
  Population Healthy Nuclei (%): 41%
  Population Membrane Permeable-Phenotype (%): 1%
  Population Mitochondria Different-Phenotype (%): 23%
  Population Mitotic Cells (%): 58%
  Population Pyknosed Nuclei (%): 13%
  Population Tubulin-Different-Phenotype (%): 84%
  Total Cell Count: 128
[5]
  Population Apoptotic (%): 55%
  Population Fragmented Nuclei (%): 21%
  Population Healthy Nuclei (%): 62%
  Population Hoechst High Intensity Objects (%): 1%
  Population Membrane Permeable-Phenotype (%): 0%
  Population Mitochondria Different-Phenotype (%): 7%
  Population Mitotic Cells (%): 44%
  Population Normal (%): 98%
  Population Pyknosed Nuclei (%): 15%
  Population Tubulin-Different-Phenotype (%): 39%
  Total Cell Count: 174
[6]
  Population Apoptotic (%): 50%
  Population Fragmented Nuclei (%): 26%
  Population Healthy Nuclei (%): 59%
  Population Hoechst High Intensity Objects (%): 2%
  Population Membrane Permeable-Phenotype (%): 3%
  Population Mitochondria Different-Phenotype (%): 10%
  Population Mitotic Cells (%): 50%
  Population Normal (%): 97%
  Population Pyknosed Nuclei (%): 14%
  Population Tubulin-Different-Phenotype (%): 57%
  Total Cell Count: 131
[7]
  Population Apoptotic (%): 51%
  Population Fragmented Nuclei (%): 35%
  Population Healthy Nuclei (%): 53%
  Population Hoechst High Intensity Objects (%): 0%
  Population Membrane Permeable-Phenotype (%): 0%
  Population Mitochondria Different-Phenotype (%): 34%
  Population Mitotic Cells (%): 48%
  Population Normal (%): 99%
  Population Pyknosed Nuclei (%): 11%
  Population Tubulin-Different-Phenotype (%): 63%
  Total Cell Count: 247
[8]
  Population Apoptotic (%): 81%
  Population Fragmented Nuclei (%): 46%
  Population Healthy Nuclei (%): 45%
  Population Hoechst High Intensity Objects (%): 1%
  Population Membrane Permeable-Phenotype (%): 1%
  Population Mitochondria Different-Phenotype (%): 14%
  Population Mitotic Cells (%): 18%
  Population Normal (%): 98%
  Population Pyknosed Nuclei (%): 8%
  Population Tubulin-Different-Phenotype (%): 80%
  Total Cell Count: 136
[9]
  Population Apoptotic (%): 62%
  Population Fragmented Nuclei (%): 23%
  Population Healthy Nuclei (%): 54%
  Population Hoechst High Intensity Objects (%): 3%
  Population Membrane Permeable-Phenotype (%): 0%
  Population Mitochondria Different-Phenotype (%): 18%
  Population Mitotic Cells (%): 37%
  Population Normal (%): 96%
  Population Pyknosed Nuclei (%): 22%
  Population Tubulin-Different-Phenotype (%): 53%
  Total Cell Count: 185
[10]
  Population Apoptotic (%): 66%
  Population Fragmented Nuclei (%): 29%
  Population Healthy Nuclei (%): 56%
  Population Membrane Permeable-Phenotype (%): 4%
  Population Mitochondria Different-Phenotype (%): 14%
  Population Mitotic Cells (%): 33%
  Population Pyknosed Nuclei (%): 14%
  Population Tubulin-Different-Phenotype (%): 70%
  Total Cell Count: 130
[11]
  Population Apoptotic (%): 74%
  Population Fragmented Nuclei (%): 22%
  Population Healthy Nuclei (%): 54%
  Population Hoechst High Intensity Objects (%): 1%
  Population Membrane Permeable-Phenotype (%): 0%
  Population Mitochondria Different-Phenotype (%): 45%
  Population Mitotic Cells (%): 25%
  Population Normal (%): 98%
  Population Pyknosed Nuclei (%): 22%
  Population Tubulin-Different-Phenotype (%): 77%
  Total Cell Count: 213
[12]
  Population Apoptotic (%): 88%
  Population Fragmented Nuclei (%): 45%
  Population Healthy Nuclei (%): 48%
  Population Hoechst High Intensity Objects (%): 0%
  Population Membrane Permeable-Phenotype (%): 1%
  Population Mitochondria Different-Phenotype (%): 15%
  Population Mitotic Cells (%): 11%
  Population Normal (%): 99%
  Population Pyknosed Nuclei (%): 6%
  Population Tubulin-Different-Phenotype (%): 76%
  Total Cell Count: 144
